Article PMC4136418 (Drug development and industrial pharmacy, 2013)
In brackets after ≈: the same amount, converted by molar mass.

Key:
[1] = Human ectocervical tissue permeability study; assay type: in vitro ADME
[2] = In vitro cytotoxicity, MTT assay, CaSki cells; assay type: cell-based; conditions: human
Summary of the method: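 Cells are grown at 37 °C in 5% CO2 with 10% FBS and penicillin-streptomycin: A 431 in DMEM, CaSki in RPMI 1640. They are seeded at 1 × 10^4/well, grown 24 h, then exposed to 1 ng/ml–50 μg/ml compound for 24, 48 or 72 h. Fresh medium plus MTT (5 mg/ml solution) follows for 4 h. Formazan is dissolved in DMSO and read at 595 nm; n = 8.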

[3] = Dynamic vapor sorption; assay type: physicochemical; conditions: 25°C/80% RH
Summary of the method: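 Test compound powder (about 7 mg) is dried at 0% RH for at least 2 h at 40 °C. Sorption then runs isothermally at 25 °C, with RH stepped from 0 to 90% and back to 0%.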

[4] = Stability study; assay type: physicochemical; conditions: all test conditions: pH 3.0–9.0, 25, 40 or 65 °C, light, 0.02% hydrogen peroxide; up to 21 days
[5] = Solubility in buffers, Vaginal Fluid Simulant and organic solvents; assay type: physicochemical
[6] = Transport across Caco-2 cell monolayers; assay type: in vitro ADME, human; conditions: human; for Papp A→B at 2 h, 25 μg/ml: Caco-2, Papp (a–b)
Summary of the method: (§1)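 Caco-2 cells (passages 27–32) are grown on 4.2 cm2 polycarbonate inserts and used on days 21–24 if TEER exceeds 600 Ωcm2. HBSS is buffered with […] (pH 5.5, 6.5) or HEPES (pH 7.4); monolayers are preincubated 20 min. The pH study uses 25 μg/ml apical, basolateral pH 7.4. Bidirectional runs use 2.5–250 μg/ml at pH 7.4. Incubation is 2 h at 37 °C with sampling to 120 min; HPLC gives Papp = (dQ/dt)/(A×C0); n = 3.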

[7] = test system: Caco-2 cell monolayers; experiment: Transport across Caco-2 cell monolayers; assay type: in vitro ADME, human
Summary of the method: as §1

[8] = test system: HIV-1; assay type: cell-based; conditions: 16 h pretreatment, drug removed before HIV exposure
[9] = test system: HIV; conditions: cited from earlier work
[10] = test system: HIV-1; assay type: cell-based; conditions: for Anti-HIV activity: drug present at constant levels throughout the HIV infection process, 48 h

In the case of `C#C[C@]1(CO)O[C@@H](n2cnc3c(N)nc(F)nc32)C[C@@H]1O` [EFdA, 4′-Ethynyl-2-fluoro-2′-deoxyadenosine], the Papp at 6 h, 500 μg/ml ([1]; female, human, pH 7.4) is reported as 0.834 ×10⁻⁶ cm/s, the “Tissue morphology after exposure” value ([1]; human ectocervical tissues pre- and post-treatment) is reported as “lack of any significant morphological changes” and the CC50 at 48 h [2] is reported as 47.8 ± 12.4 µg/mL (≈ 0.163 mM). For the same compound, the CC50 at 72 h [2] was 41.1 ± 8.78 µg/mL (≈ 0.14 mM), the Moisture absorbed [3] was “approximately 10 % w/w” and the Drug remaining [4] was over 95%. For the same compound, the solubility at 120 h ([5]; PBS, pH 6) was 799 ± 8.7 µg/mL (≈ 2.73 mM), the solubility ([5]; Vaginal Fluid Simulant, pH 4.2) was 887 µg/mL (≈ 3.03 mM) and the solubility at 120 h ([5]; acid phthalate buffer, pH 3) was 1510 ± 68.4 µg/mL (≈ 5.14 mM). For the same compound, the solubility at 120 h ([5]; acid phthalate buffer, pH 4) was 1360 ± 48.3 µg/mL (≈ 4.63 mM), the solubility at 120 h ([5]; acid phthalate buffer, pH 4, aqueous buffer, thermodynamic from solid) was 1620 ± 55.9 µg/mL (≈ 5.53 mM) and the Change in solubility ([5]; from pH 6–9) was “no obvious change in solubility”. The “Change in solubility with increase in ionic strength” value ([5]; pH 7.0 and 9.0) was “statistically significant decrease”, the Papp at 2 h ([6]; Caco-2) was under 1 ×10⁻⁶ cm/s and the efflux ratio at 2 h, 25 μg/ml ([6]; Caco-2) was 8.01. It also gave an efflux ratio at 2 h, 250 μg/ml ([6]; Caco-2) of 2.74, a Papp A→B at 2 h, 25 μg/ml ([6]; apical pH 5.5, basolateral pH 7.4) of 0.367 ×10⁻⁶ cm/s and a Papp A→B at 2 h, 25 μg/ml ([6]; apical pH 6.5, basolateral pH 7.4) of 0.436 ×10⁻⁶ cm/s. The Papp A→B at 2 h, 250 μg/ml ([6]; Caco-2, pH 7.4, Papp (a–b), 250 μg/ml, pH 7.4 both sides) was 0.595 ×10⁻⁶ cm/s, the “Absorptive transport (a–b), drug in receptor compartment” value ([7]; 2.5 μg/ml, pH 7.4, HPLC LOD 0.05 μg/ml) was “no EFdA was detected” and the “Papp (b-a), fold lower than low and medium concentration treatments” value ([7]; high concentration group (250 μg/ml)) was “about 2 fold”. The “Protective or memory effect” value [8] was “retained anti-HIV protection similar to that seen when EFdA was present throughout the infection”, the EC50 [9] was about 0.07 nM and the “Selectivity index (CC50/EC50)” value ([10]; cell-based studies) was “greater than 1 × 10^3”. The Anti-HIV activity [10] was “highly potent inhibitors” and the “Potency relative to UC781” value ([10]; drug present throughout infection) was “about two-fold more potent than UC781”.

For `CC(C)=CCOc1cc(NC(=S)c2ccoc2C)ccc1Cl` [UC781, reference compound], the “Protective or memory effect” value [8] was “substantial diminution of anti-HIV protection” and the Anti-HIV activity [10] was “highly potent inhibitors”.
